Paper PMC3178738 (Bioconjugate chemistry, 2011)
Entries after “also recorded” stand apart in the source; their conditions may differ. Values belong to the substance of their own block, whether it stands above or below them.

How the values were obtained:
[1] = Stability of the aluminum chelates in PBS; format: physicochemical; conditions: chemical stability, pH 7.4, 37 °C
Procedure, shortened: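 Al–OH and Al–F chelates of the test chelator, made by reacting it with AlCl3 or AlF3, were incubated in PBS, pH 7.4, at 37 °C. Aluminum loss (demetalation) was followed by RP-HPLC at 3 h, 12 h and 24 h.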

[2] = animal studies, cited from earlier work

time stable in PBS [1]: over 24 h
Substance: AlF(NODA-MPAA) [compound 3]
loss of aluminum (demetalation) ([1]; 24 h, RP-HPLC): no detectable loss of aluminum; also recorded: no signs of demetalation

demetalation ([1]; 3 h, RP-HPLC): 23% | demetalation ([1]; 12 h, RP-HPLC): 61%
Substance: AlOH(NODA-MPAA) [compound 2]

Substance: NODA-MPAA-D-Lys(HSG)-D-Tyr-D-Lys(HSG)-NH2 [IMP485]
presence in the bone ([2]; kit formulated IMP485, supporting in vivo stability): negligible | clearance from the body ([2]; kit formulated IMP485): rapid clearance from the body via the kidneys
